This passage reports inhibition results from PubChem BioAssay AID720543 (The Scripps Research Institute Molecular Screening Center, 2013).

The campaign covered roughly 370,000 compounds. About 2,000 (0.54%) were called active. The sample holds actives, similar compounds and a random draw of the others, so the mix is not that of the screen. Unmarked numbers belong to inactive results.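 How the source made its calls: active means inhibition exceeding the mean over every tested compound plus 3 SD (cut at about 30% in these data); inactive means the rest.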

The target in this test is (Lyso)-N-acylphosphatidylethanolamine lipase (Mus musculus) (UniProt Q8VD66). Kind of test: ABHD4 inhibitors, primary screen, biochemical, fluorescence polarization, mouse (AID 720543).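 Further: 0% = plate median of compound wells and 100% = S159A mutant with DMSO.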 The conditions noted are these: purified mABHD4, FP-Rh probe fluorescence polarization; at 8.92 µM; hits give high values. The procedure, abridged: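 Assay system: wild-type mouse ABHD4 protein; compound: single nominal dose of 8.92 µM, 0.89% DMSO final; schedule: 45 min + 60 min at 25 °C; measured by: FP readout, ex 525 nm / em 598 nm; evaluation: % inhibition of FP-Rh probe binding versus controls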
(Lyso)-N-acylphosphatidylethanolamine lipase (Mus musculus), sequence (Q8VD66 whole entry, looked up): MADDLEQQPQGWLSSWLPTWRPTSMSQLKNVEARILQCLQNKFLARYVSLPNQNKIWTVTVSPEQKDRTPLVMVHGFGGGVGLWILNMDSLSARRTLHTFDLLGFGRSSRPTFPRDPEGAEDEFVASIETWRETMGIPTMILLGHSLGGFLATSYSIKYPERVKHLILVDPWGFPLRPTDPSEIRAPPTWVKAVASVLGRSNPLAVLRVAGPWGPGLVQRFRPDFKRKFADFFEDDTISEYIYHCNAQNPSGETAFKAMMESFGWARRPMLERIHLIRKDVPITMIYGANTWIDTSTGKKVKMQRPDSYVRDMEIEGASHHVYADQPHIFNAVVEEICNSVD
Background: Polarisation of emitted light reports the rotation of a fluorescent probe.
Consider `O=C(CN(Cc1ccc(Br)cc1)S(=O)(=O)c1ccccc1)NCc1ccncc1`, for which the inhibition (as a rule, the change of the read-out against control, counted positive when it falls) is -0.4%.

In the case of `CCOC(=O)[C@H]1Nc2ccc(Cl)cc2[C@@H]2[C@H]1C1CC(c3ccccc31)N2C(=O)OCc1ccccc1` (some centres not stated), the inhibition was 46.2% (active).

With `O=[N+]([O-])c1cc(S(=O)(=O)Nc2cccc(Cl)c2)ccc1N=Nc1c(O)[nH]c2ccccc12`, the inhibition was 7.74%.

Regarding `CC(C)(C)OC(=O)NCCc1ccccc1/C=C/S(=O)(=O)NCc1ccc(F)cc1`, the inhibition is 14.8%.

On to `CC(C)C(C#CC1CC1)N(Cc1ccc2c(c1)OCO2)C(N)=NC(=O)/C=C/c1cccc(C(F)(F)F)c1` (configuration not stated), for which the inhibition is 4.25%.

As to `Cc1ccc(S(=O)(=O)N[C@H](CO)C(C)C)cc1`, the inhibition was -3.46%.

On to `Cc1ccc(OCCOCCOc2ccc(Br)cc2/C=N\NC(=O)c2ccncc2)cc1`, for which the inhibition is -84.8%.

`COCCn1c(N)c(NCc2ccccc2)c(=O)[nH]c1=O`: the inhibition was 7.29%.

Consider `Cc1coc2c(O)cc3c(c12)OC1(N2CCCCC2)C(=O)NCCCC31` (configuration not stated), for which the inhibition was 35.3% (active).

Regarding `CCC(CO)Oc1cc(NC(=O)c2cccc(F)c2)c2ncn(C(C)C)c2c1` (configuration not stated), the inhibition is 44.4% (active).

Turning to `O=C(O)c1ccc2c(c1)C(=O)N(c1ccc(/C=C/C(=O)c3ccccc3)cc1)C2=O`, the inhibition is 39.1% (active).

With `C=CCN1C(C(=O)OC)CN(Cc2cn(Cc3ccccc3)nn2)CCS1(=O)=O` (configuration not stated), the inhibition was -0.95%.

`CC(=O)Nc1nc2ncccn2c1-c1ccc(C(F)(F)F)cc1`: the inhibition was 5.78%.

For `CN(C)CCCN(Cc1cc2cc3c(cc2[nH]c1=O)OCCO3)C(=O)NC1CCCCC1`, the inhibition is 1.3%.

Consider `O=S(=O)([N-]c1nc2ccccc2nc1-[n+]1ccc(Cc2ccccc2)cc1)c1ccc(Br)s1`, for which the inhibition was 7.29%.

As for `O=C1CCN(C(=O)Nc2ccccc2)N1`, the inhibition was 6.15%.

Regarding `Cc1ccc(S/C(=N\S(=O)(=O)c2ccc(Cl)cc2)c2ccccc2)cc1`, the inhibition is 7.36%.

For `Cc1cccc(C)c1NC(=O)CS(=O)CC(=O)N1CCN(c2ccccc2)CC1` (configuration not stated), the inhibition is -7.61%.

`CSc1ccc(C=Nn2c(-c3ccc(F)cc3)n[nH]c2=S)cc1`: the inhibition is 0.61%.

Consider `CCOC(=O)C1(Cc2ccccc2)CCN(Cc2cn(C(C)=O)c3ccccc23)CC1`, for which the inhibition is -1.19%.

With `Cc1cccnc1C(NC(=O)C1CCN(Cc2ccc(Cl)c(Cl)c2)CC1)c1ccc(Cl)cc1` (configuration not stated), the inhibition was -1.83%.

With `COc1ccc(-c2noc(C(C)NS(=O)(=O)c3ccc(NC(C)=O)cc3)n2)cc1` (configuration not stated), the inhibition is 0.4%.

As for `O=C(Nc1ccccc1[N+](=O)[O-])C1C(c2ccccc2)=C1c1ccccc1`, the inhibition was -0.35%.

On to `CC1CCCCC1NC(=O)CSc1nnc(-c2ccncc2)n1CCCN(C)C` (configuration not stated), for which the inhibition is 18.4%.

`CCOC(=O)C1(S(=O)(=O)c2ccc(Cl)cc2)CCN(Cc2ccccc2)CC1`: the inhibition is -3.97%.

In the case of `OCCNc1nc(Nc2ccc(Cl)c(Cl)c2)nc2ccccc12`, the inhibition was 39.5% (active).

For `Cc1cc(C(=O)N/N=C/c2ccc(O)c([N+](=O)[O-])c2)c(C)n1-c1ccc(F)cc1`, the inhibition is 37.5% (active).

On to `COc1cccc(/C=N/Nc2ccc(S(=O)(=O)Nc3ccccc3C(=O)O)cc2[N+](=O)[O-])c1O`, for which the inhibition was 70.3% (active).

On to `CCOC(=O)[C@]12CCCC3=C1N(CCC3)C(=O)[C@@H](CC(=O)NCc1cccs1)C2`, for which the inhibition was -5.06%.

On to `CCC1(CC)NC(=O)N(CC(=O)OCC(=O)Nc2ccc(C(F)(F)F)cc2)C1=O`, for which the inhibition is -3.48%.

As for `COc1ccc(C(=O)CSc2nnc(-c3cnccn3)n2-c2ccc(C)cc2)cc1`, the inhibition is -7.18%.

In the case of `CCCNC(=O)CN(Cc1ccccc1F)S(=O)(=O)c1ccc(C)cc1`, the inhibition is -5.78%.

Take `CN(C1CCS(=O)(=O)C1)S(=O)(=O)c1ccc2ccccc2c1` (configuration not stated): the inhibition is 3.99%.

For `COC(CNC(=O)[C@H](Cc1ccccc1)NC1(C(=O)NC2CCCCC2)CCCCC1)OC`, the inhibition was 3.57%.

Regarding `COCCNC(=S)c1ccc(OC)cc1`, the inhibition was 4.41%.

Regarding `c1ccc(CNCc2ccc(CNCc3ccccc3)cc2)cc1`, the inhibition is 5.37%.

For `C=C(C)C1CC23C(=O)C4(C(=O)c5ccccc5)C[C@@]5(C)CCC(CC2C1(C)C)(C4=O)C35OC` (some centres not stated), the inhibition was -1.09%.

Turning to `Fc1ccc2nc(COCc3nc4ccc(F)cc4[nH]3)[nH]c2c1`, the inhibition is -7.17%.

Take `COc1ccnc(C(=O)N2CCC(Oc3cccnc3)CC2)c1`: the inhibition was 3.41%.

Consider `Cc1nc(CNc2ncnc3ccc(-c4ccc5c(c4)OCO5)cc23)cs1`, for which the inhibition was -1.75%.

On to `COC(=O)c1cc2c(c3c4cc(F)ccc4n(S(=O)(=O)c4ccccc4)c13)C(=O)N(Cc1ccccc1OC)C2`, for which the inhibition is -11.3%.

Consider `CN(C)c1ccc(C(CC(=O)O)C(=O)O)cc1` (configuration not stated), for which the inhibition was 24.1%.
